The source of these data is ChEMBL document CHEMBL1153784, “Synthesis, characterization, antiamoebic activity and toxicity of novel bisdioxazole derivatives” (Eur J Med Chem, 2009).

The nature of series [1]: Toxicity in rat H9c2 cells after 48 hrs by MTT assay. The format is cell-based. The procedure, abridged: (§1)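 Subconfluent H9c2 cardiac myoblasts exposed to increasing compound concentrations for 48 h at 37 °C in 5% CO2, with an untreated control. Cells washed in PBS, given 5 mg/ml MTT for 45 min at 37 °C. Crystals dissolved in acid isopropanol, absorbance read at 570 nm. Viability = absorbance of treated relative to untreated cells. Run in triplicate.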

Series [2] in a line: Safety index, ratio of IC50 for rat H9c2 cells to IC50 for Entamoeba histolytica HM1:IMSS trophozoites. Format: toxicity, cell-based. The settings on record: read-out: Ratio IC50.
In the next series the test system is Entamoeba histolytica. Kind of series: Antiamoebic activity against Entamoeba histolytica HM1:IMSS trophozoites after 72 hrs by microdilution method. Format: functional, organism-based. The procedure, abridged:
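Trophozoites grown in Diamond TYIS-33 medium in 96-well plates; amoebae detached by chilling on ice. Compounds from freshly prepared 1 mg/ml DMSO stocks, twofold serial dilutions, DMSO at most 0.016%. Plates gassed with nitrogen 10 min, incubated 37 °C 72 h, washed with 0.9% NaCl, stained, dye released with 0.1 N NaOH, OD 490 nm. IC50 by linear regression of % inhibition vs log dose. Triplicate wells, repeated thrice.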

A short description of series [3]: Toxicity in rat H9c2 cells assessed as cell viability at 12.5 ug/ml after 48 hrs by MTT assay. Format: cell-based. The settings on record: read-out: Activity. The procedure, abridged: as §1

A word on the IC50: it is the midpoint of a concentration-inhibition curve. A lower IC50 goes with inhibition by little substance.

Molecules are shown by their SMILES. Some results are limits rather than exact numbers.

Take `COc1ccc(C2ON=C(c3ccc(C4=NOC(c5ccc(OC)cc5)O4)cc3)O2)cc1` (stereo not given): in series [1], the IC50 at 48 h was over 17 µM. Besides, the selectivity ratio in series [2] was over 16.8. This compound returned an IC50 in the series on Entamoeba histolytica of 1.01 µM. In addition, the viability at 48 h, 12.5 ug/ml in series [3] stood at 89%.

Compound `Cc1ccc(C2ON=C(c3ccc(C4=NOC(c5ccc(C)cc5)O4)cc3)O2)cc1` (stereo not given) returned an IC50 at 48 h in series [1] of 49 µM. Besides, in series [2], the selectivity ratio stood at 46.7. In the series with Entamoeba histolytica, this compound had an IC50 of 1.05 µM. The viability at 48 h, 12.5 ug/ml in series [3] was 82%.

For `CC(C)c1ccc(C2ON=C(c3ccc(C4=NOC(c5ccc(C(C)C)cc5)O4)cc3)O2)cc1` (stereo not given), half-maximal inhibition in the series on Entamoeba histolytica (IC50) was put at 4.65 µM.

In the series with Entamoeba histolytica, `CCc1ccc(C2ON=C(c3ccc(C4=NOC(c5ccc(CC)cc5)O4)cc3)O2)cc1` (stereo not given) came in with an IC50 of 2.78 µM.

Consider `Clc1ccc(C2ON=C(c3ccc(C4=NOC(c5ccc(Cl)cc5)O4)cc3)O2)cc1` (stereo not given), for which inhibition with Entamoeba histolytica was half-maximal at 4.21 µM (IC50).

`Clc1cccc(C2ON=C(c3ccc(C4=NOC(c5cccc(Cl)c5)O4)cc3)O2)c1` (stereo not given): the IC50 at 48 h in series [1] is 8 µM. Further, in series [2], the selectivity ratio came out at 5.67. This compound also registered a concentration for half-maximal inhibition (IC50) with Entamoeba histolytica of 1.41 µM. Further, the viability at 48 h, 12.5 ug/ml in series [3] worked out at 83.5%.

In series [1], `Cc1ncc([N+](=O)[O-])n1CCO` [METRONIDAZOLE] yielded a half-maximal inhibitory concentration (IC50) at 48 h of over 116 µM. In series [2], the selectivity ratio was over 64.4.

On to `Clc1ccc(C2ON=C(c3ccc(C4=NOC(c5ccc(Cl)c(Cl)c5)O4)cc3)O2)cc1Cl` (stereo not given), for which, in the series on Entamoeba histolytica, the IC50 came out at 6.1 µM.

Compound `COc1ccc(C2ON=C(c3ccc(C4=NOC(c5ccc(OC)c(OC)c5)O4)cc3)O2)cc1OC` (stereo not given) came in with an IC50 in the series with Entamoeba histolytica of 4.38 µM.

`Clc1ccccc1C1ON=C(c2ccc(C3=NOC(c4ccccc4Cl)O3)cc2)O1` (stereo not given): the half-maximal inhibitory concentration (IC50) at 48 h in series [1] was determined as 34 µM. In series [2], the selectivity ratio is 27.9. This compound also had an IC50 in the series with Entamoeba histolytica of 1.22 µM. Further, the viability at 48 h, 12.5 ug/ml in series [3] worked out at 96.2%.

For `O/N=C/c1ccc(/C=N/O)cc1`, the IC50 in the series on Entamoeba histolytica came out at 5.73 µM.

In the case of `c1ccc(C2ON=C(c3ccc(C4=NOC(c5ccccc5)O4)cc3)O2)cc1` (stereo not given), in the series on Entamoeba histolytica, inhibition was half-maximal at 3.96 µM (IC50).
